Where a SMILES comes first, the peptide text is derived from it. Bridges are numbered along the chain shown (N, C = ends). [ ]: non-standard residue; d: D form. Arg(NO2) = N=C(NCCC[C@H](N)C(=O)O)N[N+](=O)[O-]; Lys(Me3) = C[N+](C)(C)CCCC[C@H](N)C(=O)O; hArg = N=C(N)NCCCC[C@H](N)C(=O)O; tBuAla = CC(C)(C)C[C@H](N)C(=O)O; Cit = NC(=O)NCCC[C@H](N)C(=O)O; hLeu = CC(C)CC[C@H](N)C(=O)O; β3hS = N[C@@H](CO)CC(=O)O; Nle = CCCC[C@H](N)C(=O)O; Orn = NCCC[C@H](N)C(=O)O; Dab = NCC[C@H](N)C(=O)O; Nva = CCC[C@H](N)C(=O)O; Dap = NC[C@H](N)C(=O)O; βAla = NCCC(=O)O
Biological target: T1, Disintegrin and metalloproteinase domain-containing protein 8 (Homo sapiens, UniProt P78325)
T1 sequence (P78325 whole entry): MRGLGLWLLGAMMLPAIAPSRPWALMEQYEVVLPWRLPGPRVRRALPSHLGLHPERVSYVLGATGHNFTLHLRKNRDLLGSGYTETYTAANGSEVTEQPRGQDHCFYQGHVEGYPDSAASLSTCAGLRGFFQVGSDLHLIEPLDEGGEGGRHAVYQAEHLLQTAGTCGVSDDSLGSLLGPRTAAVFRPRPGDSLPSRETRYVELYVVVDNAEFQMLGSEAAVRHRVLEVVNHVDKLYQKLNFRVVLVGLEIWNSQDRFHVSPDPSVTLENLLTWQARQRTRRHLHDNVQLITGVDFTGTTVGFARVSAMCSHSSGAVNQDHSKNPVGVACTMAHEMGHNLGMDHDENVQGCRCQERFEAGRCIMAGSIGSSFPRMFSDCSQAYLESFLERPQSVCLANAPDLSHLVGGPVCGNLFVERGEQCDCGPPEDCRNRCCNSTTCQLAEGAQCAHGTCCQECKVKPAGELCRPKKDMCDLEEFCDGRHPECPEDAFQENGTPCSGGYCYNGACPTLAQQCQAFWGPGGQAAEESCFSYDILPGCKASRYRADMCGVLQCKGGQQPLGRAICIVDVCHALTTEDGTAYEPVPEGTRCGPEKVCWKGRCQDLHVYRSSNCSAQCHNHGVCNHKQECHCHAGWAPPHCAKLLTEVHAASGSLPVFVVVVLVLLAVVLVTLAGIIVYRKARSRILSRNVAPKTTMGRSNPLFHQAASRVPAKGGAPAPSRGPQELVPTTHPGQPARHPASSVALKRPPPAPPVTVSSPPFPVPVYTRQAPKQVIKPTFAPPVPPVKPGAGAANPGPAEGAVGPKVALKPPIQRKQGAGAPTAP
Assay: Inhibition of ADAM8 (unknown origin) expressed in African green monkey COS7 cells co-expressing CD23 assessed as inhibition of CD23 shedding after 6 hrs by ELISA
Assay type: cell-based, COS-7
Outline: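 COS7 cells co-transfected with CD23 and ADAM8 cDNA, seeded at 2 × 10^5 cells/well and exposed to peptide at 10 nM–10 μM for 6 h. Supernatant CD23 measured by sandwich ELISA: biotinylated anti-CD23 monoclonal antibody, 2 h at room temperature, streptavidin–HRP 1 h, TMB substrate, absorbance at 405 nm. Samples in duplicate against 400–12.5 units/mL standards. IC50 derived.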

Structure (SMILES) | IC50 [nM]
CCC[C@@H]1NC(=O)[C@H](CCCNC(=N)N)NC(=O)[C@H](CCCCN)NC(=O)[C@H](CC(=O)O)NC(=O)[C@H](CCCCN)NC(=O)CCNC1=O (cyclo(DKR[Nva][βAla]K)) | 452
CC(C)C[C@@H]1NC(=O)[C@H](CCCNC(=N)N)NC(=O)[C@H](CCCN)NC(=O)[C@H](CC(=O)O)NC(=O)[C@H](CCCCN)NC(=O)CCNC1=O (cyclo(D[Orn]RL[βAla]K)) | > 5000
CC(C)C[C@@H]1NC(=O)[C@H](CCCNC(=N)N)NC(=O)[C@H](CCN)NC(=O)[C@H](CC(=O)O)NC(=O)[C@H](CCCCN)NC(=O)CCNC1=O (cyclo(D[Dab]RL[βAla]K)) | > 5000
CC(C)C[C@@H]1NC(=O)[C@H](CCCNC(=N)N[N+](=O)[O-])NC(=O)[C@H](CCCCN)NC(=O)[C@H](CC(=O)O)NC(=O)[C@H](CCCCN)NC(=O)CCNC1=O (cyclo([Arg(NO2)]L[βAla]KDK)) | 2350
CC(C)CC[C@@H]1NC(=O)[C@H](CCCNC(=N)N)NC(=O)[C@H](CCCCN)NC(=O)[C@H](CC(=O)O)NC(=O)[C@H](CCCCN)NC(=O)CCNC1=O (cyclo(DKR[hLeu][βAla]K)) | 220
CC(C)C[C@@H]1NC(=O)[C@H](CCCNC(=N)N)NC(=O)[C@H](CN)NC(=O)[C@H](CC(=O)O)NC(=O)[C@H](CCCCN)NC(=O)CCNC1=O (cyclo(D[Dap]RL[βAla]K)) | > 5000
CC(C)C[C@@H]1NC(=O)[C@H](CCCNC(=N)N[N+](=O)[O-])NC(=O)[C@H](CCCCN)NC(=O)[C@H](CC(=O)O)NC(=O)[C@H](CCCCN)NC(=O)C[C@H](CO)NC1=O (cyclo([Arg(NO2)]L[β3hS]KDK)) | 1240
CCCC[C@@H]1NC(=O)[C@H](CCCNC(=N)N)NC(=O)[C@H](CCCCN)NC(=O)[C@H](CC(=O)O)NC(=O)[C@H](CCCCN)NC(=O)CCNC1=O (cyclo(DKR[Nle][βAla]K)) | 378
CC(C)C[C@@H]1NC(=O)[C@H](CCCNC(N)=O)NC(=O)[C@H](CCCCN)NC(=O)[C@H](CC(=O)O)NC(=O)[C@H](CCCCN)NC(=O)C[C@H](CO)NC1=O (cyclo([Cit]L[β3hS]KDK)) | 192
CC(C)C[C@@H]1NC(=O)[C@H](CCCCNC(=N)N)NC(=O)[C@H](CCCCN)NC(=O)[C@H](CC(=O)O)NC(=O)[C@H](CCCCN)NC(=O)C[C@H](CO)NC1=O (cyclo(DK[hArg]L[β3hS]K)) | 368

More lines, now with the values ahead:

IC50 [nM] | Structure (SMILES)
1650 | CC(C)C[C@@H]1NC(=O)[C@H](CCCNC(=N)N)NC(=O)[C@H](CCCCN)NC(=O)[C@H](CC(=O)O)NC(=O)[C@H](CCCCN)NC(=O)CCNC1=O (cyclo(DKRL[βAla]K))
240 | CC(C)C[C@@H]1NC(=O)[C@H](CCCNC(=N)N)NC(=O)[C@H](CCCCN)NC(=O)[C@H](CC(=O)O)NC(=O)[C@H](CCCCN)NC(=O)[C@H](CO)NC1=O (cyclo(DKRLSK))
> 10000 | CC(C)C[C@@H]1NC(=O)[C@H](CCCNC(=N)N)NC(=O)[C@H](CCCC[N+](C)(C)C)NC(=O)[C@H](CC(=O)O)NC(=O)[C@H](CCCCN)NC(=O)CCNC1=O (cyclo(D[Lys(Me3)]RL[βAla]K))
890 | CC(C)C[C@@H]1NC(=O)[C@H](CCCNC(N)=O)NC(=O)[C@H](CCCCN)NC(=O)[C@H](CC(=O)O)NC(=O)[C@H](CCCCN)NC(=O)CCNC1=O (cyclo([Cit]L[βAla]KDK))
157 | CC(C)C[C@@H]1NC(=O)[C@H](CCCNC(=N)N)NC(=O)[C@H](CCCCN)NC(=O)[C@H](CC(=O)O)NC(=O)[C@H](CCCCN)NC(=O)C[C@H](CO)NC1=O (cyclo(DKRL[β3hS]K))
142 | CC(C)CC[C@@H]1NC(=O)[C@H](CCCNC(=N)N)NC(=O)[C@H](CCCCN)NC(=O)[C@H](CC(=O)O)NC(=O)[C@H](CCCCN)NC(=O)C[C@H](CO)NC1=O (cyclo(DKR[hLeu][β3hS]K))
256 | CC(C)(C)C[C@@H]1NC(=O)[C@H](CCCNC(=N)N)NC(=O)[C@H](CCCCN)NC(=O)[C@H](CC(=O)O)NC(=O)[C@H](CCCCN)NC(=O)CCNC1=O (cyclo(DKR[tBuAla][βAla]K))
420 | CC(C)C[C@@H]1NC(=O)[C@H](CCCNC(=N)N)NC(=O)[C@H](CCCCN)NC(=O)[C@H](CC(=O)O)NC(=O)[C@H](CCCCN)NC(=O)C[C@@H](C(=O)O)NC1=O (KDKRLD-OH; lactam N-6)

Reference: ChEMBL document CHEMBL3826879, “Synthesis and biological evaluation of analogues of the potent ADAM8 inhibitor cyclo(RLsKDK) for the treatment of inflammatory diseases and cancer metastasis” (Bioorg Med Chem, 2016)
